High-throughput results deposited in PubChem BioAssay by several laboratories.
HDAC3 inhib: HDAC3 deacetylase inhibitors, primary screen, biochemical, fluorescence, cell-free homogeneous | Histone deacetylase 3 (Homo sapiens), O15379 | inhibition, % at 8.3 µM | hit rate 0.15% among 320,000 | recombinant HDAC3, fluorogenic peptide/trypsin coupled; in the data active means inhibition above about 26%, passing the limit was not always enough
Target sequence (O15379 whole entry, looked up): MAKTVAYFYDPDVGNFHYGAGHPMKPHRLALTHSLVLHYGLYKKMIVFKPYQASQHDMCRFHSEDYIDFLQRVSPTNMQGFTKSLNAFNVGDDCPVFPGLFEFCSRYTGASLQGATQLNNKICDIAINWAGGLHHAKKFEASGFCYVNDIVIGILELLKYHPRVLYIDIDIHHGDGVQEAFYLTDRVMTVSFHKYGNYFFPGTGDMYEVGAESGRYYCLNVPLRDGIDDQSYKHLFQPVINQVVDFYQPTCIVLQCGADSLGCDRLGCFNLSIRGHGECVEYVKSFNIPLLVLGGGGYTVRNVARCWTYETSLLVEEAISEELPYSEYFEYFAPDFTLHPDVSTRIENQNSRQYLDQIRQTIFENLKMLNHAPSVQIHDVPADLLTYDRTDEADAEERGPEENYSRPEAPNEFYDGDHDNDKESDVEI
Runt-SMMHC FRET: inhibitors of RUNX1 Runt–CBFb-SMMHC binding, primary screen, biochemical, FRET, Cerulean-Runt, Venus-CBFb-SMMHC, uHTS; Cerulean-Runt/Venus-CBFb-SMMHC FRET ratio 530/480, 1 h; AID 1434, 2008; Runt-related transcription factor 1 (Homo sapiens) + Core-binding factor subunit beta …; hit rate 0.74% among 220,000; inhibition, % at 20 µM;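 active means mean inhibition across duplicate retests at 20 µM reaching about 50%, limit read from the data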;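 further: 0% = DMSO wells and 100% = wells with excess untagged CBFb-SMMHC; inhibitors lower the FRET ratio by blocking Runt binding to CBFb-SMMHC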
Runt-CBFb FRET: inhibitors of RUNX1 Runt–CBFb binding, primary screen, biochemical, FRET, Cerulean-Runt, Venus-CBFb, uHTS; Runt-related transcription factor 1 (Homo sapiens) + Core-binding factor subunit beta …; Cerulean-Runt/Venus-CBFb FRET ratio 530/480, 1 h; inhibition, % at 20 µM; hit rate 0.46% among 220,000; AID 1496, 2009;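 active means inhibition over about 50% at 20 µM in the single-dose screen, limit read from the data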;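 further: 0% = DMSO wells and 100% = excess unlabeled CBFb competitor control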
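Reagent – Venus-CBFb binding partner, 100 nM · Assay system – Cerulean-tagged RUNX1 Runt domain (FRET donor) fusion protein · Input – 100 nM per protein · Incubation – two 1 h room-temperature incubations shielded from light · Measured by – FRET fluorescence · Medium – Tris buffer pH 7.5 with salts and BSA · Benchmarks – unlabeled CBFb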
RanGTP-Impb inh: inhibitors of RanGTP-importin-beta interaction, primary screen, biochemical, FRET, CFP-Ran, YFP-importin-beta, homogeneous. Ran GTPase (GTP-bound) - importin-beta complex. cell-free CFP-Ran/YFP-importin-beta FRET ratio. inhibition, % (concentration not given with the values). hit rate 1.1% among 300,000. AID 2216, 2009;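 active means more than half of the replicate wells show a fall in the fluorescence ratio signal beyond about 16%, limit read from the data, passing the limit was not always enough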;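 further: 0% = DMSO wells and 100% = Ran loaded with GDP instead of GTP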
CaV13 ICDI inh: Primary screen for inhibitors of IQ motif and Ca2+-dependent inactivation inhibitor domain binding in CACNA1D, Förster resonance energy transfer in living cells, …; HEK cells, CFP/YFP FRET ICDI-IQ, plate reader, 10 min; percent FRET-ratio fall versus neutral wells; inhibition, % at 12.3 µM; hit rate 0.098% among 340,000;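 active means mean replicate inhibition of at least 30% and at least 1% of replicates passing that level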;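 further: 0% = median of the neutral control wells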
LANA-H2B inh: blockers of LANA interaction with H2A/H2B – biochemical, FP readout, HTS, primary screen | Protein LANA1 (Human herpesvirus 8 type P (isolate GK18)), Q9QR71 | cell-free LANA-H2A/H2B peptide, fluorescence polarization | inhibition, % (concentration not given with the values) | hit rate 0.6% among 320,000 | AID 2629, 2010; in the data active means inhibition mostly above about 10%, no sharp cut-off; inactive means mostly below about 6.7%
Active calls of the source: *; i = inactive; ? = inconclusive; · = no result shown; + = active, no number; ! = not confirmed by another sample. The list is not random: actives were taken first. Their share in the collection is about 1.9%.

SMILES	HDAC3 inhib	Runt-SMMHC FRET	Runt-CBFb FRET	RanGTP-Impb inh	CaV13 ICDI inh	LANA-H2B inh
O=C(O)C1(c2ccccc2)CCN(S(=O)(=O)c2ccccc2)CC1	3	·	·	0	-4	1.5*
Nc1nc(SCC(=O)Nc2cccc(S(=O)(=O)N3CCCCCC3)c2)n[nH]1	-2	-1	0	?	·	171*
N#CC1(C#N)C(c2ccccc2)OC23CCCCC2C1(C#N)C(=N)O3 (stereo not given)	-6	61	33	42*	-4	8
CCOC(=O)c1cc2c(ccn2C)n1CC(=O)N1CCC(Cc2ccccc2)CC1	?	-13	36	-1	·	5
Cc1noc(C)c1C(=O)Nc1sc(C)c(-c2ccccc2)c1C#N	1	10	14	110*	-4	1
C=CCn1c2ccccc2c(=O)c2cc(C#CC3(O)CCCCC3)ccc21	-67	·	·	161*	9	-5
Cc1cccc(NC(=O)N2CCc3ccccc3C2)c1C	7	·	·	0	-5	-6
Cc1cc(C)c2c(N)c(C(=O)Nc3ccccc3Br)sc2n1	-2	·	·	4	0	1
Oc1oc(-c2ccccc2)nc1C=Nc1cccc2ccccc12	-1	9	1	27*	-8	-3
COc1ccc(C2CC(c3ccccc3)=NN2c2ccc(/C=N/NC(=O)c3ccncc3)cc2)cc1 (stereo not given)	10	-248	-112	19*	-13	1
CC1CCCC(C)N1C(=O)c1cc(F)c(F)cc1Cl (stereo not given)	-2	0	-2	1	-5	2
Cc1ccc(N2CC(C(=O)Nc3ccncc3)CC2=O)cc1 (stereo not given)	-3	-3	2	4	·	-7
O=C(CCNC(=O)c1ccc([N+](=O)[O-])cc1)Nc1cccc(S(=O)(=O)N2CCCCCC2)c1	6	·	·	·	-6	12*
O=C(Oc1oc(-c2ccco2)nc1C=Nc1ccccc1)c1ccco1	90*	-2	2	-1	·	-5
CCN(CC(=O)Nc1ccccc1C(F)(F)F)C(=O)CCc1ccccc1	-2	·	·	2	-3	-4
CCn1c(/C=C/c2c[nH]c3ccccc23)nc2ccccc2c1=O	·	0	-3	12	-104	-3
CN1CCN(CCNC(=O)Nc2ccccc2C(F)(F)F)CC1	1	8	-2	-3	-1	17*
N#CC1=C2SCN(c3ccc(F)cc3)CN2C(=O)CC1c1cccc(F)c1 (stereo not given)	5	26	14	7	8	2
COc1cc(C(=O)NC2CCCC(C)C2C)ccc1OCC(=O)N1CCOCC1 (stereo not given)	1	·	·	·	-6	0
Cc1cc(C(=O)NC(CC(C)C)C(=O)O)cc(C)c1[N+](=O)[O-] (stereo not given)	0	1	2	3	-2	25*
COc1ccc(N2CCN(c3nc4ccccc4n3CC(=O)c3ccccc3)CC2)cc1	5	-5	-2	9	-4	-1
CCN1C(=O)CSc2ccc(C(=O)OC)cc21	1	1	2	1	-3	2
CCCCN(C)CCn1c(=S)[nH]c2cc(OCC)c(OCC)cc2c1=O	4	3	3	-2	4	i
CCCOc1c(Br)cc(C(=O)OCC(=O)NC(=O)c2cccn2C)cc1OC	3	·	·	·	-2	+
O=C(O)CNC(=S)N(Cc1ccc(F)cc1)C1CCCCC1	-2	1	0	1	1	3
SMILES	HDAC3 inhib	Runt-SMMHC FRET	Runt-CBFb FRET	RanGTP-Impb inh	CaV13 ICDI inh	LANA-H2B inh
CCOC(=O)NC1(C(F)(F)F)N=C(c2ccccc2)NC1=O (stereo not given)	-1	3	5	4	-4	14*
O=C(CN1CCN(Cc2ccccc2Cl)CC1)N/N=C/C=C/c1ccco1	11	-1	-2	?	-5	-3
Cc1cc(=O)n2c3ccccc3n(CC(O)CN3CCOCC3)c2c1C#N (stereo not given)	-4	1	-1	130*	5	0
COc1ccc(CNC(=O)c2cc3c(=O)n4cccc(C)c4nc3n(CC3CCCO3)c2=N)cc1 (stereo not given)	-2	·	·	77*	-2	5
C=CC[C@@H](CC(=O)N(CCO)Cc1ccccc1)C(=O)N[C@H](COC(=O)[C@@H](CC=C)Cc1ccc(F)cc1)Cc1c[nH]c2ccccc12	8	·	·	·	-5	-3
CCOC(=O)CCc1c(C)c2ccc(O)cc2oc1=O	-160	91*	40	1	-6	-5
O=C(O)c1c(Cl)cccc1Cl	-1	·	·	·	·	+
c1ccc(CCNC2=NCCS2)cc1	2	·	·	-6	-7	1
O=c1cc(CN2CCCCCCC2)c2ccccc2o1	·	·	·	·	-5	·
CC(C(=O)N1CCCCC1)N(C)CC(=O)Nc1cccc(F)c1 (stereo not given)	3	·	·	·	-5	30*
Cc1cc(SCC(=O)c2ccccc2)nc(C)n1	3	0	-2	0	-6	4
CCC(=O)N/N=C(\C)CC(=O)Nc1ccc2ccccc2c1	-3	-8	1	1	-4	2
CC(C)NC(=O)c1c(CSc2ccccc2)noc1C(=O)NCc1ccccc1	3	-4	2	7	-8	-2
O=C1C=CC(=O)N1c1cccc(-c2ccccc2)c1	-1	73*	38	-2	-18	-2
O=C(Nc1ccccc1C(=O)Nc1ccccc1)c1ccccc1Br	1	·	·	2	-2	-2
O=C(N(c1ccccc1)c1ccccc1)N(c1ccccc1)c1ccccc1	-1	-1	0	-1	-14	-2
CCCCCCn1nc(C(=O)N(CCOC)c2c(N)n(CCCC)c(=O)[nH]c2=O)c2ccccc2c1=O	2	·	·	-2	-7	18*
O=C(O)c1ccc(N/N=C/c2ccc(-c3ccc(Cl)cc3Cl)o2)cc1	·	81*	80*	88*	4	-9
COc1ccc(NC(C)=O)cc1NC(C)C(=O)Nc1ccccc1F (stereo not given)	-6	-2	2	-8	-3	2
